From ChEMBL document CHEMBL1126205, “Novel spirosuccinimides with incorporated isoindolone and benzisothiazole 1,1-dioxide moieties as aldose reductase inhibitors and antihyperglycemic agents” (1992)
One block for each compound: values may come before it. Calls of active or inactive are those of the source. The calls are words filed in the database; no cut-off is given here.

Tests used:
Rattus norvegicus [1] = test: In vivo galactitol inhibitory activity measured by its ability to inhibit galactitol accumulation in lens at 3 mg/Kg/day; NS=Not significant (% Inhibition); type: functional, organism-based; conditions: Lens of camera-type eye
In short: (§1)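 Rats (n = 6) fed 20% galactose for 4 days, with compound given in the diet at the stated mg/kg per day. Galactitol accumulation in lens, sciatic nerve or diaphragm is scored as percent inhibition versus the non-treated group, as means of 3–8 drug-treated tissue samples. Dunnett's multiple comparison test applies; NS means p > 0.05.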

Mus musculus [2] = test: Antihyperglycemic activity measured as percent decrease in mice plasma glucose at 100 mg/Kg/day; type: functional
In short: (§2)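 Male db/db (C57BL/KsJ) mice, 4–6 per group, dosed at 100 mg/kg per day. Plasma glucose of the drug-treated group is expressed as percent decrease relative to a vehicle-treated control group. Values are mean ± SE, with p < 0.05 marked.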

Rattus norvegicus [3] = test: In vivo galactitol inhibitory activity measured by its ability to inhibit galactitol accumulation in sciatic nerve at 52 mg/Kg/day; type: functional
In short: (§3)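 Rats (n = 6) fed 20% galactose for 4 days, with compound given in the diet at the stated daily dose. Galactitol accumulation was measured in lens, sciatic nerve and diaphragm, and % inhibition was taken versus the nontreated group. Means are from three to eight drug-treated tissue samples. Dunnett's multiple comparison test was applied, with p > 0.05 reported as not significant.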

[4] = target: Aldo-keto reductase family 1 member B1 (Bos taurus) (UniProt P16116); test: In vitro aldose reductase inhibitory activity measured by NADPH-dependent inhibition of glyceraldehyde reduction in a partially purified bovine lens preparation at 10E-7 M
In short: (§4)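 Aldose reductase partially purified from bovine lens. Inhibition of NADPH-dependent glyceraldehyde reduction is measured at the single stated concentration and reported as percent inhibition, the mean of two determinations.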

Rattus norvegicus [5] = test: In vivo galactitol inhibitory activity measured by its ability to inhibit galactitol accumulation in lens at 52 mg/Kg/day; type: functional; conditions: Lens of camera-type eye; in short: as §1
[6] = target: Aldo-keto reductase family 1 member B1 (Bos taurus) (UniProt P16116); test: In vitro aldose reductase inhibitory activity measured by NADPH-dependent inhibition of glyceraldehyde reduction in a partially purified bovine lens preparation at 10E-6 M; in short: as §4
Rattus norvegicus [7] = test: In vivo galactitol inhibitory activity measured by its ability to inhibit galactitol accumulation in diaphragm at 52 mg/Kg/day; type: functional; in short: as §1
Rattus norvegicus [8] = test: In vivo galactitol inhibitory activity measured by its ability to inhibit galactitol accumulation in diaphragm at 3 mg/Kg/day; type: functional; in short: as §1
Rattus norvegicus [9] = test: In vivo galactitol inhibitory activity measured by its ability to inhibit galactitol accumulation in sciatic nerve at 3 mg/Kg/day; NS=Not significant (% Inhibition); type: functional, organism-based; in short: as §3
Mus musculus [10] = test: Antihyperglycemic activity measured as percent decrease in mice plasma glucose at 20 mg/Kg/day; type: functional
In short: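 Male db/db (C57BL/KsJ) mice, 4–6 per group, dosed at the stated mg/kg per day. Plasma glucose is expressed as percent decrease versus the vehicle-treated group. Values are mean ± SE.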

[11] = target: Aldo-keto reductase family 1 member B1 (Bos taurus) (UniProt P16116); test: In vitro aldose reductase inhibitory activity measured by NADPH-dependent inhibition of glyceraldehyde reduction in a partially purified bovine lens preparation at 10E-5 M; in short: as §4
Rattus norvegicus [12] = test: In vivo galactitol inhibitory activity measured by its ability to inhibit galactitol accumulation in sciatic nerve at 10 mg/kg/day; type: functional; in short: as §3
Rattus norvegicus [13] = test: In vivo galactitol inhibitory activity measured by its ability to inhibit galactitol accumulation in diaphragm at 10 mg/kg/day; type: functional; in short: as §1
Rattus norvegicus [14] = test: In vivo galactitol inhibitory activity measured by its ability to inhibit galactitol accumulation in lens at 10 mg/Kg/day; type: functional; conditions: Lens of camera-type eye; in short: as §1
Mus musculus [15] = test: Antihyperglycemic activity was determined by measuring percent decrease in plasma glucose at 100 mg/kg/day; type: functional; in short: as §2
Rattus norvegicus [16] = test: In vivo galactitol inhibitory activity measured by its ability to inhibit galactitol accumulation in sciatic nerve at 94 mg/kg/day; NS=not significant; type: functional, organism-based; in short: as §3
[17] = target: Aldo-keto reductase family 1 member B1 (Bos taurus) (UniProt P16116); test: in vitro aldose reductase inhibitory activity measured by NADPH-dependent inhibition of glyceraldehyde reduction in a partially purified bovine lens preparation at 10e -7M conc.; g=no inhibitory activity
In short: (§5)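 Partially purified aldose reductase from bovine lens. Inhibition of NADPH-dependent glyceraldehyde reduction was measured at a single test concentration. Values are % inhibition of enzymatic activity, mean of two determinations.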

Rattus norvegicus [18] = test: In vivo galactitol inhibitory activity measured by its ability to inhibit galactitol accumulation in lens at 94 mg/Kg/day; NS=not significant; type: functional, organism-based; conditions: Lens of camera-type eye; in short: as §3
[19] = target: Aldo-keto reductase family 1 member B1 (Bos taurus) (UniProt P16116); test: in vitro aldose reductase inhibitory activity measured by NADPH-dependent inhibition of glyceraldehyde reduction in a partially purified bovine lens preparation at 10e -6M conc.; in short: as §5
Rattus norvegicus [20] = test: In vivo galactitol inhibitory activity measured by its ability to inhibit galactitol accumulation in diaphragm at 50 mg/Kg/day; type: functional; in short: as §1
Rattus norvegicus [21] = test: In vivo galactitol inhibitory activity measured by its ability to inhibit galactitol accumulation in sciatic nerve at 50 mg/Kg/day; type: functional; in short: as §3
Rattus norvegicus [22] = test: In vivo galactitol inhibitory activity measured by its ability to inhibit galactitol accumulation in lens at 50 mg/Kg/day; type: functional; conditions: Lens of camera-type eye; in short: as §1
Rattus norvegicus [23] = test: In vivo galactitol inhibitory activity measured by its ability to inhibit galactitol accumulation in lens at 9 mg/Kg/day; type: functional; conditions: Lens of camera-type eye; in short: as §3
Rattus norvegicus [24] = test: In vivo galactitol inhibitory activity measured by its ability to inhibit galactitol accumulation in sciatic nerve at 9 mg/Kg/day; type: functional; in short: as §3
Rattus norvegicus [25] = test: In vivo galactitol inhibitory activity measured by its ability to inhibit galactitol accumulation in lens at 6 mg/Kg/day; NS=Not significant (% Inhibition); type: functional, organism-based; conditions: Lens of camera-type eye; in short: as §1
Rattus norvegicus [26] = test: In vivo galactitol inhibitory activity measured by its ability to inhibit galactitol accumulation in diaphragm at 6 mg/Kg/day; type: functional; in short: as §1
Rattus norvegicus [27] = test: In vivo galactitol inhibitory activity measured by its ability to inhibit galactitol accumulation in sciatic nerve at 6 mg/Kg/day; NS=Not significant (% Inhibition); type: functional, organism-based; in short: as §3
Rattus norvegicus [28] = test: In vivo galactitol inhibitory activity measured by its ability to inhibit galactitol accumulation in diaphragm at 9 mg/Kg/day; type: functional; in short: as §1
Rattus norvegicus [29] = test: In vivo galactitol inhibitory activity measured by its ability to inhibit galactitol accumulation in sciatic nerve at 73 mg/Kg/day; type: functional; in short: as §3
Rattus norvegicus [30] = test: In vivo galactitol inhibitory activity measured by its ability to inhibit galactitol accumulation in lens at 66 mg/Kg/day; type: functional; conditions: Lens of camera-type eye; in short: as §3
Rattus norvegicus [31] = test: In vivo galactitol inhibitory activity measured by its ability to inhibit galactitol accumulation in diaphragm at 73 mg/Kg/day; type: functional; in short: as §1
Rattus norvegicus [32] = test: In vivo galactitol inhibitory activity measured by its ability to inhibit galactitol accumulation in sciatic nerve at 81 mg/Kg/day; type: functional; in short: as §3
Rattus norvegicus [33] = test: In vivo galactitol inhibitory activity measured by its ability to inhibit galactitol accumulation in lens at 10 mg/Kg/day; NS=Not significant (% Inhibition); type: functional; conditions: Lens of camera-type eye; in short: as §1
Rattus norvegicus [34] = test: In vivo galactitol inhibitory activity measured by its ability to inhibit galactitol accumulation in diaphragm at 81 mg/Kg/day; type: functional; in short: as §1
Rattus norvegicus [35] = test: In vivo galactitol inhibitory activity measured by its ability to inhibit galactitol accumulation in lens at 81 mg/Kg/day; type: functional; conditions: Lens of camera-type eye; in short: as §3
Rattus norvegicus [36] = test: In vivo galactitol inhibitory activity measured by its ability to inhibit galactitol accumulation in lens at 6 mg/Kg/day; type: functional, Lens of camera-type eye; conditions: Rattus norvegicus, Lens of camera-type eye; in short: as §1
Rattus norvegicus [37] = test: In vivo galactitol inhibitory activity measured by its ability to inhibit galactitol accumulation in sciatic nerve at 101 mg/kg/day; NS=Not significant (% Inhibition); type: functional, organism-based; in short: as §3
Rattus norvegicus [38] = test: In vivo galactitol inhibitory activity measured by its ability to inhibit galactitol accumulation in lens at 101 mg/Kg/day; NS=Not significant (% Inhibition); type: functional, organism-based; conditions: Lens of camera-type eye; in short: as §1
Rattus norvegicus [39] = test: In vivo galactitol inhibitory activity measured by its ability to inhibit galactitol accumulation in diaphragm at 101 mg/kg/day; type: functional; in short: as §1

inhibition [6]: 0%
inhibition [11]: 63%
Structure (SMILES): O=C1CC2(C(=O)N1)c1ccccc1S(=O)(=O)N2Cc1ccc(Cl)c(Cl)c1 (stereo not given)
Decrease (Mus musculus [2]): 27%
Decrease (Mus musculus [10]): <15%

inhibition [4]: 32%
inhibition [6]: 66%
Structure (SMILES): O=C1CC2(C(=O)N1)C(=O)N1CCOc3cc(Cl)cc2c31 (stereo not given)
inhibition in vivo at 10 mg/kg/day (Rattus norvegicus [12]): 57%
inhibition in vivo at 10 mg/kg/day (Rattus norvegicus [13]): 88%
inhibition in vivo at 10 mg/kg/day (Rattus norvegicus [14]): 20%

inhibition [4]: 38%
inhibition [6]: 83%
Structure (SMILES): CN1C(=O)c2cc(Cl)c(Cl)cc2C12CC(=O)NC2=O (stereo not given)
inhibition in vivo at 50 mg/kg/day (Rattus norvegicus [20]): 90%
inhibition (Rattus norvegicus [1]): inactive
inhibition in vivo at 50 mg/kg/day (Rattus norvegicus [21]): 94%
Decrease (Mus musculus [2]): 31%
inhibition in vivo at 50 mg/kg/day (Rattus norvegicus [22]): 71%
inhibition in vivo at 9 mg/kg/day (Rattus norvegicus [23]): 10%
inhibition in vivo at 9 mg/kg/day (Rattus norvegicus [24]): 25%
inhibition (Rattus norvegicus [25]): inactive
inhibition in vivo at 6 mg/kg/day (Rattus norvegicus [26]): 44%
inhibition (Rattus norvegicus [27]): inactive
inhibition in vivo at 3 mg/kg/day (Rattus norvegicus [8]): 25%
inhibition (Rattus norvegicus [9]): inactive
inhibition in vivo at 9 mg/kg/day (Rattus norvegicus [28]): 57%

inhibition [4]: 0%
inhibition [6]: 21%
Structure (SMILES): CCN1C(=O)c2ccccc2C12CC(=O)NC2=O (stereo not given)
inhibition in vivo at 73 mg/kg/day (Rattus norvegicus [29]): 47%
inhibition in vivo at 66 mg/kg/day (Rattus norvegicus [30]): 25%
inhibition in vivo at 73 mg/kg/day (Rattus norvegicus [31]): 62%

Continued, compound first:

Structure (SMILES): CN1C(=O)c2ccc(F)cc2C12CC(=O)NC2=O (stereo not given)
inhibition (Rattus norvegicus [1]): inactive
Decrease (Mus musculus [2]): <15%
inhibition in vivo at 52 mg/kg/day (Rattus norvegicus [3]): 71%
inhibition [4]: 29%
inhibition in vivo at 52 mg/kg/day (Rattus norvegicus [5]): 26%
inhibition [6]: 74%
inhibition in vivo at 52 mg/kg/day (Rattus norvegicus [7]): 68%
inhibition in vivo at 3 mg/kg/day (Rattus norvegicus [8]): 15%
inhibition (Rattus norvegicus [9]): inactive

Structure (SMILES): CC1(COc2ccc(CC3SC(=O)NC3=O)cc2)CCCCC1 (stereo not given) [CIGLITAZONE]
Decrease (Mus musculus [15]): 32%
inhibition (Rattus norvegicus [16]): inactive
inhibition [17]: inactive
inhibition (Rattus norvegicus [18]): inactive
inhibition [19]: 9%

Structure (SMILES): CN1C(=O)c2cc(Cl)ccc2C12CC(=O)NC2=O (stereo not given)
inhibition (Rattus norvegicus [1]): inactive
inhibition in vivo at 81 mg/kg/day (Rattus norvegicus [32]): 77%
Decrease (Mus musculus [2]): <15%
inhibition (Rattus norvegicus [33]): inactive
inhibition in vivo at 81 mg/kg/day (Rattus norvegicus [34]): 81%
inhibition in vivo at 81 mg/kg/day (Rattus norvegicus [35]): 54%
inhibition [4]: 21%
inhibition (Rattus norvegicus [25]): inactive
inhibition [6]: 72%
inhibition in vivo at 6 mg/kg/day (Rattus norvegicus [36]): 31%
inhibition in vivo at 10 mg/kg/day (Rattus norvegicus [14]): 34%

Structure (SMILES): O=C1CC2(C(=O)N1)c1ccccc1C(=O)N2Cc1ccc(Br)cc1F (stereo not given)
Decrease (Mus musculus [2]): 36%
inhibition (Rattus norvegicus [37]): inactive
inhibition [4]: 7%
inhibition [6]: 54%
inhibition (Rattus norvegicus [38]): inactive
inhibition in vivo at 101 mg/kg/day (Rattus norvegicus [39]): 30%
